High-throughput results: PubChem, The Scripps Research Institute Molecular Screening Center
TCR-CD3 inh: inhibitors of human TCR-CD3 interaction, primary screen, biochemical, fluorescence, TAMRA-labeled TCR probe; inhibition, % at 9.4 µM; hit rate 0.37% among 360,000; AID 651800, 2012; in the data active means inhibition above about 19%;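 further: recombinant mutant TCR 2C K166C tagged with TAMRA read by polarization; 0% = receptor in buffer alone and 100% = receptor with positive control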
ABHD4 inh: ABHD4 inhibitors, primary screen, biochemical, fluorescence polarization, mouse; purified mABHD4, FP-Rh probe fluorescence polarization; hit rate 0.54% among 370,000; inhibition, % at 8.92 µM; (Lyso)-N-acylphosphatidylethanolamine lipase (Mus musculus), Q8VD66;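 active means inhibition exceeding the mean over every tested compound plus 3 SD, cut at about 30% in these data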;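 further: 0% = plate median of compound wells and 100% = S159A mutant with DMSO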
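Assay system: mABHD4 protein; medium: HEPES pH 7.0, NaCl, Pluronic buffer; dosing: 8.92 µM, single dose; schedule: 45 min + 60 min at 25 °C; signal: FP readout, ex 525 nm / em 598 nm; read-out: normalized percent inhibition of probe labeling; repeats: single replicate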
SIAE inh: human SIAE inhibitors, primary screen, biochemical, fluorescence polarization, FP-Rh probe, 1536-well HTS. hit rate 0.69% among 370,000. Sialate O-acetylesterase (Homo sapiens), Q9HAT2. inhibition, % at 9.66 µM. SIAE FP-Rh probe binding;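 active means inhibition above a cutoff: mean of compounds within the control limits plus 3 SD of those, cut at about 17% in these data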;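 further: 0% = plate median of compound wells and 100% = probe without SIAE protein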
DAGLB inh: DAGLB lipase inhibitors, primary screen, biochemical, fluorescence, HTS | Diacylglycerol lipase-beta (Homo sapiens), Q8NCG7 | HEK293T DAGLB membrane lysate, EnzChek fluorogenic substrate | inhibition, % at 5.17 µM | hit rate 0.059% among 340,000; in the data active means inhibition above about 34%;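 further: 0% = enzyme with vehicle and 100% = wells lacking enzyme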
Target sequence (Q8NCG7 whole entry, looked up): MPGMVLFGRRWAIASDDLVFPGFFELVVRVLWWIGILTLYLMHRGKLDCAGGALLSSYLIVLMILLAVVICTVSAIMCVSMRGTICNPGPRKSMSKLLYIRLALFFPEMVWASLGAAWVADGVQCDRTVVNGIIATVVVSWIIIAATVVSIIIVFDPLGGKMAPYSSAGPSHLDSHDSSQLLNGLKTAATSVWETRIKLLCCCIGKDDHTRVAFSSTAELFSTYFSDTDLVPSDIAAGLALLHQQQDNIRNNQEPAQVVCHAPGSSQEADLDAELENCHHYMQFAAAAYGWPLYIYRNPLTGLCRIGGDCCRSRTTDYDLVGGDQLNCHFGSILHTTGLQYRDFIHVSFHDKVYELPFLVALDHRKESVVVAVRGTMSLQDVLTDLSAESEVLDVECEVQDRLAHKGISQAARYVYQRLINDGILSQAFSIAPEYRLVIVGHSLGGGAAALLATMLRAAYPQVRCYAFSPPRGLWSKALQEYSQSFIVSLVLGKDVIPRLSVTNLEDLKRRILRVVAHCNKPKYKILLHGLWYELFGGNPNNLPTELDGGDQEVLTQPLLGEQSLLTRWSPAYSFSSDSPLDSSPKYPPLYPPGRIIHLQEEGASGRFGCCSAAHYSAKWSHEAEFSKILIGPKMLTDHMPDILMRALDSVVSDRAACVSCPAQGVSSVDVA
HTRA1 inhibitor: HTRA1 serine protease inhibitors, primary screen, biochemical, fluorescence polarization, HTS | recombinant HTRA1, FP-rhodamine activity-based probe | inhibition, % at 5.96 µM | hit rate 0.5% among 340,000 | AID 504803, 2011; in the data active means inhibition above about 36%;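 further: 0% = enzyme with DMSO and 100% = wells lacking enzyme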
Numbers without * were called inactive; nt = no result shown. Most compounds without a hit are left out; they make up all but 1.6% or so of the library.

SMILES | TCR-CD3 inh | ABHD4 inh | SIAE inh | DAGLB inh | HTRA1 inhibitor
CC[C@@H](CCCc1ccc(OC)cc1)CCC(=O)N(c1ccccc1)c1ccccc1 | nt | -5 | 0 | nt | nt
CC(=O)c1cc(O)c2ccccc2c1O | 1 | 39* | -3 | 1 | 32
CC(C)OP(=O)(O)C(C)NC(=O)OCc1ccccc1 (stereo not drawn) | nt | 5 | -2 | nt | nt
CC(C)=CCN1CCN(CCC2=C(C)CCCC2(C)C)CC1CCO (stereo not drawn) | -4 | 6 | 0 | -4 | -2
c1ccc(CC2CCN(c3nc4ccccc4n4nnnc34)CC2)cc1 | 33* | 3 | -15 | -19 | -7
COc1ccc(C(=O)Oc2c(CN3CCOCC3)cc(Cl)c3cccnc23)cc1 | -3 | 5 | -4 | 1 | 40*
COC1=C(Br)C(=O)c2nc(C)ccc2C1=O | 19* | 21 | -7 | -5 | 16
CC(CN1CCC(O)CC1)c1ccccc1 (stereo not drawn) | -4 | -9 | -6 | -1 | 3
Cc1cc(O)ccc1Nc1nc2ccccc2nc1Nc1ccc(O)cc1C | 14 | 23 | 20* | 2 | 34
Cc1ccc(-c2nnc(SCC(=O)Nc3ccc(OCc4ccccc4)cc3)n2-c2ccc(Cl)cc2)cc1 | nt | 5 | -2 | nt | nt
COCCN=c1scc(-c2ccccc2)n1/N=C/c1c[nH]c2ccccc12 | -6 | 21 | 9 | 1 | 20
COc1cccc(-c2nc(NCc3ccccc3)c3ccccc3n2)c1O | 5 | 27 | 0 | -2 | -10
CCOC(=O)N1CCN(C(=O)CCS(=O)(=O)c2ccc(Br)s2)CC1 | 0 | 6 | 17* | -4 | 9
C/C(=C\C(=O)c1ccncc1)Nc1ccccc1O | -3 | 22 | 3 | -3 | -2
Cc1cc(C)c(S(=O)(=O)/N=C2/C=C(Sc3ncn[nH]3)C(=O)c3ccccc32)cc1C | 6 | 43* | 20* | 1 | 22
Cc1nc2sccn2c1P(c1c(C)nc2sccn12)c1c(C)nc2sccn12 | 3 | -12 | 17* | 1 | 2
Cc1ccc(NC(=O)COC(=O)c2ccccc2F)cc1S(=O)(=O)N1CCCCC1 | 9 | -13 | -11 | 0 | -15
COC(=O)C1CN(C2CCCC2)CCS(=O)(=O)N1Cc1cn(Cc2ccc(F)cc2)nn1 (stereo not drawn) | nt | -1 | -1 | nt | nt
COc1ccccc1CNC1CCC12CCC(c1ccccc1)CC2 (stereo not drawn) | nt | 6 | 0 | nt | nt
CC(C)C[C@H](NC(=O)c1nc[nH]c1C(=O)N1CCC(C)CC1)C(=O)OC(C)(C)C | -2 | -6 | -1 | -5 | 4
O=C(Nc1ccc(Cl)cc1)c1cc2c(cc1O)[nH]c1ccccc12 | 4 | 13 | 51* | -3 | 16
Cc1ccc(NC(=S)/C(C#N)=C2/Nc3ccccc3S2)cc1 | 7 | 63* | 4 | 14 | 1
O=C(c1cc([N+](=O)[O-])ccc1Cl)N1CCN(c2ccc(F)cc2)CC1 | 5 | -6 | 7 | 3 | 3
FC(F)(F)c1ccccc1CN1CCCc2nc(-c3ccc(Br)cc3)ccc21 | 3 | 3 | -7 | nt | nt
O=C(NCc1ccc(C(=O)N2CCCC2)cc1)c1cccc(Br)c1 | nt | 4 | -1 | nt | nt
SMILES | TCR-CD3 inh | ABHD4 inh | SIAE inh | DAGLB inh | HTRA1 inhibitor
Cc1ccc(Oc2coc3cc(OC(=O)c4cccs4)ccc3c2=O)cc1 | 4 | -10 | -9 | -1 | 70*
Nc1cc(Cl)nc(N/N=C/c2ccccc2[N+](=O)[O-])n1 | 2 | 2 | 18* | 1 | 3
CC(C)[C@@H](CO)NC(=O)[C@H]1O[C@@H](n2cnc3c(N)ncnc32)[C@H](O)[C@@H]1O | -6 | 0 | 8 | nt | nt
CCS(=O)(=O)c1ccc(N=Nc2ccc(O)c3ncccc23)c(OC)c1 | -3 | 22 | 4 | 20 | 47*
CCCc1c(C)[nH]c2ccc(C(=O)O)cc2c1=S | 27* | -18 | -8 | 3 | -47
C/C(CC(=O)Nc1ccc(Cl)c(C(F)(F)F)c1)=N\NC(=O)c1cc2ccccc2cc1O | -4 | 14 | 40* | -4 | 22
COC(=O)C1=C(C)N(Cc2ccc(C(F)(F)F)cc2)C(=NCc2ccccc2C(F)(F)F)NC1c1ccccc1C(F)(F)F (stereo not drawn) | 3 | 0 | 3 | nt | nt
CCCOC(=O)C1C2C=CC3(CN(c4ccc(Cl)c(F)c4)C(=O)C13)O2 (stereo not drawn) | -5 | -1 | 49* | -1 | 2
O=C(Cn1nc2ccccc2n1)N/N=C/c1cc(Cl)cc([N+](=O)[O-])c1O | 56* | 9 | 3 | 33 | 15
COc1cccc(C(=O)Oc2c(CN3CCOCC3)cc(Cl)c3cccnc23)c1 | -4 | 9 | -1 | 1 | 36
Cc1noc(C)c1S(=O)(=O)N(C)C[C@@H]1OCc2cnnn2CCCC(=O)N([C@@H](C)CO)C[C@@H]1C | 4 | 0 | -1 | nt | nt
COC(=O)[C@H](CC(C)C)N(CCc1cn(Cc2ccccc2)nn1)S(=O)(=O)c1ccccc1Br | nt | 3 | -2 | nt | nt
CCC[C@H]1[C@@H](OC(=O)NC(CC)CC)CC[C@@]23CCCN2C(=O)CCC[C@@H]13 | nt | 2 | 6 | nt | nt
CN1CCc2cc3c(c4c2[C@H]1[C@H](O)c1ccccc1-4)OCO3 | 15 | 46* | 12 | -1 | 17
O=c1[nH][nH]c2c(N=Cc3ccccc3O)ccc(F)c12 | nt | nt | nt | -3 | 47*
CCOc1c(Br)cc(CNc2ccc3c(c2)OCCO3)cc1OC | 1 | 2 | 29* | -1 | 8
COc1ccc(-c2cc(C(F)(F)F)n3nc(C(=O)Nc4cc(C)on4)cc3n2)cc1OC | 1 | 3 | 18* | 3 | 8
O=C(O)c1ccccc1NCc1cccnc1 | 0 | 1 | 2 | nt | nt
CCn1cc(C(=O)O)c(=O)c2cnc(N3CCN(C(=S)NC(=O)c4ccc(OC)cc4)CC3)nc21 | -8 | -3 | 17* | -2 | 1
Cc1cccc(-n2c(O)c(C=Nc3ccccc3O)c3ccccc3c2=O)n1 | 40* | 3 | -3 | 4 | 2
Cc1coc2c1C(=O)C(=O)c1c-2ccc2c(C)cccc12 | nt | nt | nt | 24 | 40*
CC(C(=O)N1CCCCC1)N1C(=O)c2ccccc2C1=O (stereo not drawn) | -1 | 2 | 3 | 1 | 2
CCCNC(=O)C[C@H]1CC[C@@H]2[C@H](COC[C@@H](O)CN2C(=O)c2ccccn2)O1 | 8 | 4 | 6 | nt | nt
Cc1ccc(Nc2nc(-c3c(C)nc4ccccn34)cs2)cc1 | -6 | 35* | 7 | 4 | 20
O=C(NCCCCC(NC(=O)c1ccccc1)C(=O)O)OCc1ccccc1 (stereo not drawn) | 6 | 4 | 0 | nt | nt
C/C(=N\NC(=O)c1ccc(Br)cc1)C1C(=O)c2ccccc2C1=O | 27* | 36* | 0 | 20 | 40*
CCCOc1nnnn1-c1ccccc1 | -6 | -5 | 11 | 1 | 9
O=C(O[C@@H]1OC2COC(=O)c3cc(O)c(O)c(O)c3-c3c(cc(O)c(O)c3O)C(=O)O[C@@H]([C@H]1O)[C@@H]2O)c1cc(O)c(O)c(O)c1 | nt | nt | nt | -1 | 41*
